Screening data: PubChem, several laboratories
This is a sample that favours compounds with a hit; in the whole collection about 3% have one here.
SR-BI DiI inh: inhibitors of mouse SR-BI mediated HDL lipid uptake; Q61009; ldlA[mSR-BI] CHO cells, DiI-HDL uptake fluorescence, 3 h; inhibition, % at 12.5 µM; 320,000 tested, 0.96% active;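 active = mean replicate inhibition of at least 70% and a set share of replicates each scoring 70 or more; inconclusive = meets just one of the two criteria; inactive = fails both criteria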
Target sequence (Q61009 whole entry, looked up): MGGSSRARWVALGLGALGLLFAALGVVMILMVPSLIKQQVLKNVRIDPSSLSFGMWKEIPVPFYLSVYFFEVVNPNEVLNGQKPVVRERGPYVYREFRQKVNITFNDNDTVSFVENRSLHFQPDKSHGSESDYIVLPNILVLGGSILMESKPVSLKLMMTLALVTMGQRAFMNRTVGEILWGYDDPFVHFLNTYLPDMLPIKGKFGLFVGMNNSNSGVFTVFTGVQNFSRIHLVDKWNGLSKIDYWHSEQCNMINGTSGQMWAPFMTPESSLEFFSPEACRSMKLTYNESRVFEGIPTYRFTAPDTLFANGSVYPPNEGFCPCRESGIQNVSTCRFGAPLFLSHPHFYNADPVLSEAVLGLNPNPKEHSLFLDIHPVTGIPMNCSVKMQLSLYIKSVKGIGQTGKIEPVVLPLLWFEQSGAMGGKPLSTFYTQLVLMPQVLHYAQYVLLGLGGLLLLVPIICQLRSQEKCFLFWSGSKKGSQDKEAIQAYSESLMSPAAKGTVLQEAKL
FID counter: fluorescent intercalator displacement, NS3 helicase counter-screen. AID 1845. 290,000 tested, 0.17% active. inhibition, % at 7.9 µM. DNA fluorescent intercalator displacement, fluorescence; in the data active = inhibition above about 37%;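 note: higher means more ethidium bromide displaced from hairpin DNA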
ANO1 activ: activators or potentiators of mouse TMEM16A chloride channel; HEK293 TMEM16A/YFP-H148Q/I152L, iodide quench fluorescence; stronger effect = lower value; B-score at 10 µM; 340,000 tested, 0.3% active; AID 623877;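 active = fluorescence-ratio B-score plate-corrected deviation score at least 3 library SD below zero, with starting fluorescence score within 5 deviations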;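 note: channel opened by trigger with iodide after compound preincubation; score built on the fluorescence ratio of max minus min over baseline; more negative score means more quench and so TMEM16A activation or potentiation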
ANO1 block: blocks the mouse calcium-activated chloride channel TMEM16A. HEK293 TMEM16A/YFP iodide influx fluorescence, ionomycin. normalized B-score (activity score, 25-100; higher = stronger inhibition) at 10 µM. 310,000 tested, 1.2% active. Q8BHY3;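 active = ratio plate-corrected score three or more library SD toward inhibition, starting fluorescence score within five deviations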;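 note: score derived from kinetic fluorescence span divided by baseline fluorescence per well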
SR-BI uptake up: enhances SR-BI lipid uptake from DiI-HDL. CHO ldlA[mSR-BI] cells, DiI-HDL uptake fluorescence, 3 h; 100 = double the neutral-control signal. activation, % at 12.5 µM. 320,000 tested, 0.096% active. AID 504775;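 active = mean replicate activation of at least 60% and every replicate at or above 60%; inconclusive = mean or all-replicate condition met, but not both; inactive = mean below 60% and not all replicates reaching 60%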
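Material: SR-BI-overexpressing, LDLR-lacking CHO cells | Dosing: Single compound concentration, delivered by pin transfer | Probe or stimulus: Labelled HDL, 10 µg/mL | Signal: Bottom-read cell fluorescence after medium removal, ex 550/em 595 nm | Schedule: 3 h, 37 °C | Evaluation: HDL uptake via cellular fluorescence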
Kir21 inh: inhibitors of mouse Kir2.1 inward-rectifier potassium channel; HEK293-Kir2.1, FluxOR thallium flux fluorescence; stronger effect = lower value; B-score at 10 µM; 310,000 tested, 0.85% active; P35561; AID 1672;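 active = fluorescence ratio B-score at or below minus 3 SD of library scores, with starting-brightness B-score within 2 SD, cut at about -4.2 in these data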;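 note: channel flux triggered by added potassium and thallium sulfate stimulus; B-score of peak minus minimum fluorescence over baseline after thallium stimulus; more negative B-score means stronger Kir2.1 block with less thallium influx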
Each line names hits and unclear results; the compound was inactive in the other large screens.

Cc1cc(Oc2ccc(C(F)(F)F)cc2[N+](=O)[O-])c2c3c(c(=O)oc2c1)CCCC3	none
Cc1ccc(C2=NCC(=O)N(CC(=O)N3CCCCC3)c3sc(C)c(C)c32)cc1	SR-BI DiI inh 87.9
COC(=O)Cn1cc(C=C2C(=O)NC(=O)NC2=O)c2ccccc21	none
C/C1=C\[C@@H](C)C/C=C/[C@H]2[C@@H]3O[C@]3(C)[C@@H](C)[C@H]3[C@H](Cc4c[nH]c5ccccc45)NC(=O)[C@]32C(=O)/C=C/C(=O)[C@@H]1O	ANO1 activ -10.8, ANO1 block 100
O=C1NC(=O)N(c2ccc3c(c2)OCO3)C(=O)/C1=C/c1ccc(N2CCCCC2)o1	Kir21 inh -4.29
CC1([N+](=O)[O-])COP(=O)(Nc2cccc(Cl)c2)OC1 (configuration not stated)	none (no result: FID counter, ANO1 block, Kir21 inh)
COc1cc(/C=C/[N+](=O)[O-])ccc1O	SR-BI uptake up 80.8
CC12CCC(=O)C=C1C=CC1C2CCC2(C)C(O)CCC12 (configuration not stated)	none (no result: FID counter, ANO1 block, Kir21 inh)
Nc1cc(Cl)cc(C(=O)O)c1Cl	none (no result: FID counter, ANO1 block, Kir21 inh)
COc1c(C=C2C(=O)NC(=O)NC2=O)c(CCN(C)C(=O)c2ccccc2)cc2c1OCO2	Kir21 inh -4.51
NC(N)=N/N=C/c1cn(-c2ccccc2)nc1-c1cccs1	ANO1 block 100, Kir21 inh -9.28
CN(C)c1ccc(NC(=O)CN2C(=O)CN=C(c3ccccc3)c3ccccc32)cc1	SR-BI DiI inh 82.7
COCCNCCOc1ccc(C(C)(C)c2ccccc2)cc1	Kir21 inh -11.6
COc1ccc(CCn2c(O)c(/C=N/N3CCCCC3)c(=O)[nH]c2=O)cc1OC	none
COC(=O)C1=C(c2ccc(S(C)(=O)=O)cc2)C[C@@H]2CC[C@H]1N2C(=O)NCC1CC1	none (no result: FID counter)
O=c1c2ccccc2nc(-c2cccs2)n1-c1ccccc1	none
COc1ccc(N2C(=O)NC(=O)/C(=C\c3ccc([N+](=O)[O-])s3)C2=O)cc1	ANO1 activ -6.4
COC(=O)C1=C(c2cccc(C#N)c2)C[C@@H]2CC[C@H]1N2C(=O)N1CCOCC1	none (no result: FID counter, ANO1 block, Kir21 inh)
COc1cc2c(cc1OC)-c1c(OC)c(OC)cc3c1C(C2)N(C)CC3 (configuration not stated)	SR-BI DiI inh 76.5
CCCCCCn1c(O)c(/C=N/N2CCCCCC2)c(=O)[nH]c1=O	SR-BI uptake up 150.7
COc1ccc(Br)cc1CN1CCN(C(=O)Cc2ccccc2)CC1	SR-BI uptake up 724.7
COc1cc2c(cc1OC)-c1c3c(cc4c1[C@@H](C2)N(C)CC4)OCO3	FID counter 67.2
Nc1cc(Cl)c2nonc2c1[N+](=O)[O-]	SR-BI uptake up 69.8 (no result: Kir21 inh)
COc1cc2c(c(OC)c1O)-c1ccc(OC)c(=O)cc1C(NC(=O)C(F)(F)F)CC2 (configuration not stated)	none (no result: FID counter, ANO1 block, Kir21 inh)
Cc1ccc2c(c1)CC1(CN2C)C(=O)NC(=O)N(c2cc(C)ccc2C)C1=O (configuration not stated)	ANO1 block 25
CCCCn1c(O)c(C(CC)=Nc2ccc(OCC)cc2)c(=O)[nH]c1=O	none
COc1ccc(SCC2CN(C)CCC2c2ccc(F)cc2)cc1 (configuration not stated)	Kir21 inh -4.82 (no result: FID counter)
c1ccc2c(c1)[IH]c1ccccc1-2	ANO1 activ -5.78 (no result: FID counter, ANO1 block, Kir21 inh)
CCCCn1c(O)c(C(CC)=Nc2ccc(OC)cc2OC)c(=O)[nH]c1=O	ANO1 block 25, SR-BI uptake up inconclusive
CCN(CC)c1ccc(/C=C/[N+](=O)[O-])cc1	none
COc1cccc(CN2CCN(C(=O)COc3ccc4ccccc4c3)CC2)c1	SR-BI DiI inh 86.0
CC1C(c2cccs2)=[N+]([O-])C(C)(C(=O)c2cccs2)N1O (configuration not stated)	none
COc1cc(OC)c(OC)cc1CN1CCN(C(=O)COc2ccc3ccccc3c2)CC1	none (no result: SR-BI DiI inh, SR-BI uptake up)
COc1ccc(CN2CCCC(C(=O)c3ccc(Cl)cc3)C2)c(O)c1 (configuration not stated)	Kir21 inh -10.5
O=[N+]([O-])c1c(Cl)c(Cl)c(Cl)c(Cl)c1Cl	none (no result: FID counter, ANO1 activ, ANO1 block, Kir21 inh)
c1ccc2c(c1)-c1cccc3cccc-2c13	none (no result: FID counter, Kir21 inh)
